Reference: ChEMBL document CHEMBL4689842, “EUbOPEN Chemogenomics Library wave 1” (2021)
Where “and” joins values, the source holds several entries; their conditions need not be identical. Equal entries are not always repeated.

System: U2OS
Assay: Multiplex assay against U2OS
Assay type: toxicity, cell-based
Conditions: human
Outline: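 On a CQ1 microscope at 37°C and 5% CO2, live cells were imaged after compound addition. They had been stained at seeding with Hoechst33342, BioTracker Green Microtubule Cytoskeleton Dye, MitoTracker Red and Annexin V Alexa Fluor 680. CellPathfinder machine-learning gating assigned cells to Hoechst high-intensity objects or normal cells, normal cells to healthy, pyknosed or fragmented nuclei, and pyknosed cells to mitotic or apoptotic. Tubulin, mitochondrial-mass and membrane-permeability phenotypes are per cents of healthy-nucleus cells.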

[1] = 12 h, 1 µM, compound concentration 1 uM, replicate 1
[2] = 12 h, 1 µM, compound concentration 1 uM, replicate 2
[3] = 12 h, 10 µM, compound concentration 10 uM, replicate 1
[4] = 12 h, 10 µM, compound concentration 10 uM, replicate 2
[5] = 24 h, 1 µM, compound concentration 1 uM, replicate 1
[6] = 24 h, 1 µM, compound concentration 1 uM, replicate 2
[7] = 24 h, 10 µM, compound concentration 10 uM, replicate 1
[8] = 24 h, 10 µM, compound concentration 10 uM, replicate 2
[9] = 48 h, 10 µM, compound concentration 10 uM, replicate 1
[10] = 48 h, 10 µM, compound concentration 10 uM, replicate 2

CNC(=O)c1nn(C)c2c1C(C)(C)Cc1cnc(Nc3ccc(N4CCN(C)CC4)cc3)nc1-2 [MILCICLIB]
Population Apoptotic (%) [1]: 39%
Population Fragmented Nuclei (%) [1]: 17%
Population Healthy Nuclei (%) [1]: 66%
Population Hoechst High Intensity Objects (%) [1]: 6%
Population Membrane Permeable-Phenotype (%) [1]: 25%
Population Mitochondria Different-Phenotype (%) [1]: 64%
Population Mitotic Cells (%) [1]: 60%
Population Normal (%) [1]: 93%
Population Pyknosed Nuclei (%) [1]: 15%
Population Tubulin-Different-Phenotype (%) [1]: 100%
Total Cell Count [1]: 194
Population Apoptotic (%) [2]: 58%
Population Fragmented Nuclei (%) [2]: 18%
Population Healthy Nuclei (%) [2]: 69%
Population Hoechst High Intensity Objects (%) [2]: 18%
Population Membrane Permeable-Phenotype (%) [2]: 12%
Population Mitochondria Different-Phenotype (%) [2]: 76%
Population Mitotic Cells (%) [2]: 41%
Population Normal (%) [2]: 81%
Population Pyknosed Nuclei (%) [2]: 12%
Population Tubulin-Different-Phenotype (%) [2]: 90%
Total Cell Count [2]: 163
Population Apoptotic (%) [3]: 60% and 50% and 62%
Population Fragmented Nuclei (%) [3]: 16% and 20% and 13%
Population Healthy Nuclei (%) [3]: 49% and 42% and 64%
Population Hoechst High Intensity Objects (%) [3]: 7% and 10% and 5%
Population Membrane Permeable-Phenotype (%) [3]: 20% and 15% and 29%
Population Mitochondria Different-Phenotype (%) [3]: 95% and 98% and 57%
Population Mitotic Cells (%) [3]: 40% and 50% and 37%
Population Normal (%) [3]: 92% and 89% and 94%
Population Pyknosed Nuclei (%) [3]: 33% and 37% and 21%
Population Tubulin-Different-Phenotype (%) [3]: 98% and 100% and 99%
Total Cell Count [3]: 208 and 243 and 221
Population Apoptotic (%) [4]: 73% and 55%
Population Fragmented Nuclei (%) [4]: 12% and 8%
Population Healthy Nuclei (%) [4]: 54% and 68% and 62%
Population Membrane Permeable-Phenotype (%) [4]: 28% and 25% and 24%
Population Mitochondria Different-Phenotype (%) [4]: 100% and 76%
Population Mitotic Cells (%) [4]: 26% and 44%
Population Normal (%) [4]: 90% and 85% and 97%
Population Pyknosed Nuclei (%) [4]: 25% and 19% and 29%
Population Tubulin-Different-Phenotype (%) [4]: 91%
Total Cell Count [4]: 122 and 87 and 65
Population Apoptotic (%) [5]: 85%
Population Fragmented Nuclei (%) [5]: 17%
Population Healthy Nuclei (%) [5]: 54%
Population Hoechst High Intensity Objects (%) [5]: 11%
Population Membrane Permeable-Phenotype (%) [5]: 33%
Population Mitochondria Different-Phenotype (%) [5]: 92%
Population Mitotic Cells (%) [5]: 14%
Population Normal (%) [5]: 88%
Population Pyknosed Nuclei (%) [5]: 27%
Population Tubulin-Different-Phenotype (%) [5]: 100%
Total Cell Count [5]: 186
Population Apoptotic (%) [6]: 86%
Population Fragmented Nuclei (%) [6]: 20%
Population Healthy Nuclei (%) [6]: 60%
Population Hoechst High Intensity Objects (%) [6]: 23%
Population Membrane Permeable-Phenotype (%) [6]: 22%
Population Mitochondria Different-Phenotype (%) [6]: 83%
Population Mitotic Cells (%) [6]: 13%
Population Normal (%) [6]: 76%
Population Pyknosed Nuclei (%) [6]: 18%
Population Tubulin-Different-Phenotype (%) [6]: 87%
Total Cell Count [6]: 160
Population Apoptotic (%) [7]: 78% and 87% and 84%
Population Fragmented Nuclei (%) [7]: 20% and 22% and 15%
Population Healthy Nuclei (%) [7]: 27% and 32% and 52%
Population Hoechst High Intensity Objects (%) [7]: 15% and 11%
Population Membrane Permeable-Phenotype (%) [7]: 40% and 25% and 36%
Population Mitochondria Different-Phenotype (%) [7]: 100% and 93%
Population Mitotic Cells (%) [7]: 21% and 12% and 15%
Population Normal (%) [7]: 84% and 88%
Population Pyknosed Nuclei (%) [7]: 51% and 45% and 32%
Population Tubulin-Different-Phenotype (%) [7]: 100% and 95% and 96%
Total Cell Count [7]: 235 and 238 and 280
Population Apoptotic (%) [8]: 66% and 83% and 86%
Population Fragmented Nuclei (%) [8]: 9% and 14%
Population Healthy Nuclei (%) [8]: 49% and 64% and 61%
Population Hoechst High Intensity Objects (%) [8]: 12% and 13% and 18%
Population Membrane Permeable-Phenotype (%) [8]: 56% and 31% and 62%
Population Mitochondria Different-Phenotype (%) [8]: 82%
Population Mitotic Cells (%) [8]: 33% and 16% and 13%
Population Normal (%) [8]: 87% and 86% and 81%
Population Pyknosed Nuclei (%) [8]: 40% and 21% and 28%
Population Tubulin-Different-Phenotype (%) [8]: 93%
Total Cell Count [8]: 78 and 113 and 118
Population Apoptotic (%) [9]: 86% and 85%
Population Fragmented Nuclei (%) [9]: 29% and 24%
Population Healthy Nuclei (%) [9]: 9% and 15%
Population Hoechst High Intensity Objects (%) [9]: 15% and 20%
Population Membrane Permeable-Phenotype (%) [9]: 26% and 55%
Population Mitochondria Different-Phenotype (%) [9]: 100%
Population Mitotic Cells (%) [9]: 13% and 14%
Population Normal (%) [9]: 84% and 79%
Population Pyknosed Nuclei (%) [9]: 61% and 59%
Population Tubulin-Different-Phenotype (%) [9]: 89%
Total Cell Count [9]: 315 and 232
Population Apoptotic (%) [10]: 76% and 84%
Population Fragmented Nuclei (%) [10]: 11% and 10%
Population Healthy Nuclei (%) [10]: 38% and 52%
Population Hoechst High Intensity Objects (%) [10]: 30% and 27%
Population Membrane Permeable-Phenotype (%) [10]: 87% and 71%
Population Mitochondria Different-Phenotype (%) [10]: 97%
Population Mitotic Cells (%) [10]: 23% and 15%
Population Normal (%) [10]: 70% and 72%
Population Pyknosed Nuclei (%) [10]: 50% and 37%
Population Tubulin-Different-Phenotype (%) [10]: 100% and 95%
Total Cell Count [10]: 118 and 104

CC(=O)O[C@H]1C(=O)[C@@]2(C)[C@H]([C@H](OC(=O)c3ccccc3)[C@]3(O)C[C@H](OC(=O)[C@H](O)[C@@H](NC(=O)c4ccccc4)c4ccccc4)C(C)=C1C3(C)C)[C@]1(OC(C)=O)CO[C@@H]1C[C@@H]2O [PACLITAXEL]
Population Fragmented Nuclei (%) [1]: 6% and 4%
Population Healthy Nuclei (%) [1]: 86% and 92%
Population Hoechst High Intensity Objects (%) [1]: 3% and 2%
Population Membrane Permeable-Phenotype (%) [1]: 15% and 11%
Population Mitochondria Different-Phenotype (%) [1]: 21% and 22%
Population Mitotic Cells (%) [1]: 33% and 80%
Population Normal (%) [1]: 96% and 97%
Population Pyknosed Nuclei (%) [1]: 7% and 3%
Population Tubulin-Different-Phenotype (%) [1]: 32% and 25%
Population Apoptotic (%) [2]: 6% and 8%
Population Fragmented Nuclei (%) [2]: 7%
Population Healthy Nuclei (%) [2]: 81% and 84%
Population Hoechst High Intensity Objects (%) [2]: 10% and 11%
Population Membrane Permeable-Phenotype (%) [2]: 14% and 7%
Population Mitochondria Different-Phenotype (%) [2]: 24% and 30%
Population Mitotic Cells (%) [2]: 93% and 91%
Population Normal (%) [2]: 90% and 88%
Population Pyknosed Nuclei (%) [2]: 10% and 8%
Population Tubulin-Different-Phenotype (%) [2]: 33%
Population Apoptotic (%) [3]: 30% and 77% and 26%
Population Fragmented Nuclei (%) [3]: 3% and 5% and 4% and 2%
Population Healthy Nuclei (%) [3]: 91% and 89%
Population Hoechst High Intensity Objects (%) [3]: 3% [middle of 4 runs]
Population Membrane Permeable-Phenotype (%) [3]: 11% and 7%
Population Mitochondria Different-Phenotype (%) [3]: 19% and 25%
Population Normal (%) [3]: 96% and 95% and 99% and 98%
Population Pyknosed Nuclei (%) [3]: 5%
Population Tubulin-Different-Phenotype (%) [3]: 41% and 30% and 39%
Population Fragmented Nuclei (%) [4]: 10% and 6%
Population Healthy Nuclei (%) [4]: 81% and 88% and 83% and 87%
Population Hoechst High Intensity Objects (%) [4]: 12% and 9% and 11%
Population Membrane Permeable-Phenotype (%) [4]: 12% and 9% and 8% and 6%
Population Mitochondria Different-Phenotype (%) [4]: 28% and 20% and 33%
Population Mitotic Cells (%) [4]: 77% [middle of 4 runs]
Population Normal (%) [4]: 87% and 90% and 88%
Population Pyknosed Nuclei (%) [4]: 8% and 6% and 2%
Population Tubulin-Different-Phenotype (%) [4]: 28% and 26% and 31%
Population Fragmented Nuclei (%) [5]: 4%
Population Healthy Nuclei (%) [5]: 93% and 90%
Population Hoechst High Intensity Objects (%) [5]: 1% and 3%
Population Membrane Permeable-Phenotype (%) [5]: 10% and 3%
Population Mitochondria Different-Phenotype (%) [5]: 19% and 15%
Population Mitotic Cells (%) [5]: 40% and 83%
Population Normal (%) [5]: 98% and 96%
Population Pyknosed Nuclei (%) [5]: 2% and 5%
Population Tubulin-Different-Phenotype (%) [5]: 35%
Population Apoptotic (%) [6]: 38% and 33%
Population Fragmented Nuclei (%) [6]: 5%
Population Healthy Nuclei (%) [6]: 87% and 91%
Population Hoechst High Intensity Objects (%) [6]: 6% and 7%
Population Membrane Permeable-Phenotype (%) [6]: 12% and 9%
Population Mitochondria Different-Phenotype (%) [6]: 23% and 26%
Population Mitotic Cells (%) [6]: 61% and 66%
Population Normal (%) [6]: 93% and 92%
Population Pyknosed Nuclei (%) [6]: 6% and 4%
Population Tubulin-Different-Phenotype (%) [6]: 37% and 33%
Population Apoptotic (%) [7]: 37% and 21%
Population Fragmented Nuclei (%) [7]: 3% and 2%
Population Healthy Nuclei (%) [7]: 94% and 91% and 93%
Population Hoechst High Intensity Objects (%) [7]: 2% and 1%
Population Membrane Permeable-Phenotype (%) [7]: 6% and 4%
Population Mitochondria Different-Phenotype (%) [7]: 26% and 17% and 29%
Population Mitotic Cells (%) [7]: 62% and 78%
Population Normal (%) [7]: 97% and 98%
Population Pyknosed Nuclei (%) [7]: 2% and 4% and 5%
Population Tubulin-Different-Phenotype (%) [7]: 50% and 38% and 34% and 37%
Population Apoptotic (%) [8]: 50% [middle of 4 runs]
Population Fragmented Nuclei (%) [8]: 10% and 5% and 7%
Population Healthy Nuclei (%) [8]: 81% and 86% and 85%
Population Hoechst High Intensity Objects (%) [8]: 5% and 3% and 4% and 9%
Population Mitochondria Different-Phenotype (%) [8]: 32% [middle of 4 runs]
Population Mitotic Cells (%) [8]: 45% and 66% and 50% and 64%
Population Normal (%) [8]: 94% and 96% and 95% and 90%
Population Pyknosed Nuclei (%) [8]: 8% and 3% and 6%
Population Tubulin-Different-Phenotype (%) [8]: 31% and 26% and 27%
